Read-outs that look alike come from different tables or passages of the source.
Experiments:
[1] = cited from earlier work
[2] = format: in vivo, healthy Korean male volunteers; settings: for Pharmacokinetic effect on the co-administered drug: steady-state gemigliptin 50 mg, single-dose glimepiride 4 mg
In short: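 Randomized open-label crossover. Oral gemigliptin 50 mg once daily for 6 days with glimepiride 4 mg co-administered on day 7, versus single glimepiride 4 mg. Heparinized plasma was sampled to 24 h (days 6–7 at 0–14 h, day 8 at 0 h). LC–MS/MS; LLOQ 0.5 ng/mL gemigliptin, 1 ng/mL glimepiride. Non-compartmental AUC by linear-up/log-down trapezoidal method. Log-transformed GMRs with 90 % CI from mixed-effects ANOVA.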

Tolerability assessments = format: in vivo, healthy Korean male volunteers
In short: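 Subjects receiving more than one dose were included. Medical staff monitored adverse events after dosing. Vital signs were taken seated after ≥5 min rest. 12-lead ECG was recorded before blood sampling. Physical examinations were done, and hematology, biochemistry and urinalysis were drawn after >8 h fasting. Investigators judged abnormal findings for clinical significance and relation to study drug.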

[3] = cited from earlier work; remark: listed apart in the source
cytochrome P450 (CYP) = settings: cited from earlier work
[4] = stated as known, no reference given; cited from earlier work
[5] = cited from earlier work; for t max: oral
[6] = single ascending-dose study, healthy volunteers, 50–400 mg
[7] = glimepiride 4 mg + gemigliptin 50 mg, day 7
[8] = glimepiride 4 mg single dose only
[9] = plasma, glimepiride 4 mg single dose only
[10] = another study, subjects all Caucasian
[11] = single-dose 4 mg, healthy volunteers, ref Malerczyk et al. [20]

In the case of `N[C@@H](CC(=O)N1CCn2c(nnc2C(F)(F)F)C1)Cc1cc(F)c(F)cc1F` [sitagliptin], the “effect on the pharmacokinetics of glyburide” value [1] is given as “does not affect the pharmacokinetics of glyburide”.

For `CC#CCn1c(N2CCC[C@@H](N)C2)nc2c1c(=O)n(Cc1nc(C)c3ccccc3n1)c(=O)n2C` [linagliptin], the “pharmacokinetics on coadministration of linagliptin and glyburide” value ([1]; linagliptin 5 mg/day × 6 days, glyburide single-dose 1.75 mg) is listed as “not affected”.

With `N[C@@H](CC(=O)N1CCc2c(nc(C(F)(F)F)nc2C(F)(F)F)C1)CN1CC(F)(F)CCC1=O` [Gemigliptin] the t max ([2]; male, human, plasma, oral, 50 mg, t max,ss, median (min–max), plasma, day 6, gemigliptin 50 mg once daily only) was 1.5 h, the AUC ([2]; male, human, plasma, po, 50 mg) was 0.798 µg·h/mL and the Cmax ([2]; male, human, plasma, po, 50 mg, C max,ss, mean (SD), plasma, day 6, gemigliptin 50 mg once daily only, oral) was 0.0802 µg/mL. For the same compound, the “Pharmacokinetic effect on the co-administered drug” value [2] was “nor did gemigliptin affect the pharmacokinetics of single-dose glimepiride”, the “Adverse events during dosing (events and participants)” value (Tolerability assessments; repeated gemigliptin dosing, 50 mg/day, 23 participants) was “six AEs occurred in four participants” and the “Adverse events considered possibly related to the study drug” value (Tolerability assessments; rhinorrhea, constipation, and headache) was “three AEs in three participants were considered possibly related to the study drug”. For the same compound, the half-life ([3]; day 1 of a previous study using 24 h sampling) was 7.4 to 9.3 h, the accumulation ([3]; previous multiple-dose study) was “accumulation was reported” and the half-life ([3]; previous multiple-dose study) was “approximately 17 h”. For the same compound, the half-life ([3]; previously reported by multiple-dose studies, sampling ≤72 h after the last dose) was 16.6 to 20.1 h, the “mean t ½” value [3, 6] was 16.7 to 21.3 h and the t max [3, 6] was 0.5 to 5.1 h. For the same compound, the “inhibitory or induction potential” value (cytochrome P450 (CYP); gemigliptin and its metabolites, preclinical studies, ref Gemigliptin IB version 6.0, September 2012) was “very low”, the major metabolic route (cytochrome P450 (CYP); preclinical studies, ref Gemigliptin IB version 6.0, September 2012) was “via cytochrome P450 (CYP) 3A4” and the effects on cytochromes (cytochrome P450 (CYP); stated as known, no reference given) was “no significant effects on cytochromes”. The protein binding [4] was “no strong protein-binding characteristics”.

For `OC(Cn1cncn1)(Cn1cncn1)c1ccc(F)cc1F` [fluconazole], the “effect on plasma concentrations of glimepiride” value [1] is given as “increase plasma concentrations of glimepiride”.

In the case of `CCC1=C(C)CN(C(=O)NCCc2ccc(S(=O)(=O)NC(=O)NC3CCC(CO)CC3)cc2)C1=O` (stereo not drawn) [M1], the “t max, median (min–max)” value [2, 7] is reported as 4.0 (3.0–6.0) h, the “t max, median (min–max)” value [2, 8] is reported as 4.0 (3.0–6.0) h and the “AUClast, mean (SD)” value [2, 9] is reported as 189.88 (52.77) ng · h/mL. For the same compound, the “C max, mean (SD)” value [2, 9] was 28.26 (8.40) ng/mL.

In the case of `CCC1=C(C)CN(C(=O)NCCc2ccc(S(=O)(=O)NC(=O)N[C@H]3CC[C@H](C)CC3)cc2)C1=O` [Glimepiride], the “t max, median (min–max)” value [2, 7] is reported as 3.0 (2.0–5.0) h, the “t max, median (min–max)” value [2, 8] is reported as 4.0 (2.0–5.0) h and the “Pharmacokinetic effect on the co-administered drug” value [2] is reported as “no pharmacokinetic effects on steady-state gemigliptin”. For the same compound, the accumulation ([5]; after multiple dosing) was “without accumulation”, the oral absorption ([5]; after oral administration) was “completely absorbed” and the “AUClast (geometric mean)” value [5, 10] was 8,753 ng · h/mL. The “geometric C max mean” value [5, 10] was 1,084 ng/mL, the half-life [5] was under 5 h and the accumulation ([5]; multiple doses, 1 day vs 7 days, T2DM patients) was “does not accumulate”. The t max ([5]; T2DM patients) was 2.4 to 3.75 h, the t max ([5]; healthy volunteers) was 0.7 to 2.8 h and the “mean AUC” value [5, 11] was 1,297 μg/L · h. For the same compound, the “mean C max” value [5, 11] was 0.3078 µg/mL.
